In paper PMC6434473 (Cell Transplantation, 2018):
Entries after “also recorded” stand apart in the source; their conditions may differ.

Experiments:
HSCs = settings: clinical studies; cited from earlier work
human CXCR4 = experiment: SDF-1α-induced phosphorylation of Akt and Erk in CXCR4-transfected CHO cells; assay type: cell-based; settings: SDF-1α 12.5 nM
Method in brief: (§1)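 CHO cells were stably transfected with pcDNA3-hCXCR4 or pcDNA3-hCXCR7, selected in G418 (1.2 mg/mL) and single-cell cloned; the CXCR4 line was also FACS-sorted. After SDF-1α exposure, cells were lysed 30 min on ice (Tris/NaCl/EGTA/deoxycholate/Triton/SDS, pH 7.2, plus phosphatase/protease inhibitors). Blots: BCA-matched protein, 8% SDS-PAGE, nitrocellulose, primary antibodies overnight at 4°C, HRP secondary 1 h at room temperature, chemiluminescent detection.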

wild-type CHO cells = experiment: SDF-1α-induced phosphorylation of Akt in wild-type CHO cells; assay type: cell-based, Chinese hamster; settings: SDF-1α 12.5 nM, Western blotting
Method in brief: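 Untransfected CHO cells were treated with SDF-1α (12.5 nM), then lysed 30 min on ice in pH 7.2 Tris/NaCl/EGTA/deoxycholate/Triton/SDS buffer with phosphatase/protease inhibitors. Lysates were cleared at 17,000 g, 15 min, 4°C. BCA-matched protein ran on 8% SDS-PAGE onto nitrocellulose, blocked with milk or BSA in TBST. Probing: primary overnight at 4°C, HRP secondary 1 h at room temperature, chemiluminescence.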

CXCR7 [1] = experiment: SDF-1α-induced phosphorylation of Akt and Erk in CXCR7-transfected CHO cells; assay type: cell-based, human; settings: Western blotting; for effect on SDF-1α-induced Akt phosphorylation: peptides with SDF-1α
Method in brief: as §1

CXCR7 [2] = settings: cited from earlier work
[3] = system: CXCR4-dependent HIV-1 strains; settings: cited from earlier work
C3H/HeJ mice = experiment: Mobilization of hematopoietic progenitor cells to the blood; assay type: in vivo, mouse; settings: subcutaneous, 1 h; for mobilization of BFU-E from the bone marrow to the blood / mobilization of CFU-GEMM from the bone marrow to the blood / mobilization of CFU-GM from the bone marrow to the blood: 7-day culture in MethoCult GF M3434; for mobilization of HPCs from the bone marrow to the peripheral blood: vs vehicle control (P < 0.01), monovalent peptide 37.5 and 150 mg/kg, bivalent peptide 57.5 and 230 mg/kg, mean of at least three independent experiments
Method in brief: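 C3H/HeJ mice received vehicle or peptide subcutaneously. After 1 h, peripheral blood was drawn into heparin-treated tubes and red cells were lysed with ammonium chloride. Cells were grown in MethoCult GF M3434 for 7 days in humidified 5% CO2. CFU-GM, BFU-E and CFU-GEMM colonies were counted.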

CXCR4 = settings: HEK293 cells that stably expressed CXCR4; cited from earlier work
[4] = SDF-1α 12.5 nM, 5, 15, 30, 45, 60 minutes

Molecule	anti-HIV entry activity [3]	effect on SDF-1α-induced Akt phosphorylation (CXCR7 [1])	mobilization of BFU-E from the bone marrow to the blood (C3H/HeJ mice)	mobilization of CFU-GEMM from the bone marrow to the blood (C3H/HeJ mice)	mobilization of CFU-GM from the bone marrow to the blood (C3H/HeJ mice)	mobilization of HPCs from the bone marrow to the peripheral blood (C3H/HeJ mice)	also measured
c1cc(CN2CCCNCCNCCCNCC2)ccc1CN1CCCNCCNCCCNCC1 [AMD3100]							mobilization of HSCs to the peripheral blood (HSCs): rapid mobilization of HSCs to the peripheral blood
SDF-1α: specific ligand of CXCR4							induction of phosphorylation of Akt (human CXCR4; Western blotting): induced the phosphorylation of Akt and Erk significantly; induction of phosphorylation of Erk (human CXCR4; Western blotting): induced the phosphorylation of Akt and Erk significantly; induction of Akt phosphorylation (wild-type CHO cells): no changes in Akt phosphorylation; induction of Akt phosphorylation (CXCR7 [1]; [4]): only Akt phosphorylation was observed consistently from 5 to 60 minutes; also recorded: only weak phosphorylation of Akt; induction of Erk phosphorylation (CXCR7 [1]; [4]): no phosphorylation changes were observed for Erk; affinity for CXCR7 compared with CXCR4 (CXCR7 [2]): higher
LGASWHRPDKCCLGYQKRPLPQVL LSSWYPTSQLCSKPGVIFLTKRGRQ VCADKSKDWVKKLMQQLPVTAR [vMIP-II]							inhibition of HIV-1 entry ([3]; vMIP-II binding to CXCR4 or CCR5): inhibitory effect on HIV-1 entry
LGASWHRPDK [DV3]	anti-HIV entry activity						
LGASWHRPDKCCLGYQKRPLP [DV1]	anti-HIV entry activity	slight effect; also recorded: little or no effect	strongly induced rapid mobilization	strongly induced rapid mobilization	strongly induced rapid mobilization	strong mobilization of HPCs	effect on SDF-1α-induced Akt phosphorylation (CXCR7 [1]; listed as DV-1): little inhibitory effects
LGASWHRPDKCCLGYQKRPLPK [HC4319]		little inhibitory effects; also recorded: little or no effect	strongly induced rapid mobilization	strongly induced rapid mobilization	strongly induced rapid mobilization	strong mobilization of HPCs	inhibitory effect on phosphorylation of Akt compared with DV1 (human CXCR4; 30 μM, bivalent vs monovalent): more potent inhibitory effect; inhibitory effect on phosphorylation of Erk compared with DV1 (human CXCR4; 30 μM, bivalent vs monovalent): more potent inhibitory effect; CXCR4 binding potency compared with the monomeric counterparts DV1 and DV3 (CXCR4): much more potent
